Test results published in ChEMBL document CHEMBL1932927, “Synthesis and evaluation of platelet aggregation inhibitory activity of some 3-phenyl-pyrroloquinazolinones” (Eur J Med Chem, 2012).
pIC50: −log10 of the molar value. Active and inactive are the calls of the source. The rule behind the calls is not given here.

Key:
[1] = test system: Platelet; assay: Antiplatelet activity against human platelets assessed as inhibition of thrombin-induced platelets aggregation at 8 uM pretreated 3 mins before compound addition by aggregometer analysis; type: functional, cell-based
Summary of the method: (§1)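 Platelets isolated by differential centrifugation and resuspended in Tris/Hepes basal buffer pH 7.4. Exposed to compound or DMSO vehicle for 3 min, then thrombin 40 mU/mL added. Initial aggregation rate (velocity) recorded from aggregation traces. Means of four separate determinations ± S.E.M.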

[2] = test system: Platelet; assay: Antiplatelet activity against human platelets assessed as inhibition of collagen-induced platelets aggregation at 8 uM pretreated 3 mins before compound addition by aggregometer analysis; type: functional, cell-based
Summary of the method: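 Washed platelets in basal buffer pH 7.4 (2-4 × 10⁸ cells/mL) preincubated 3 min with compound (8 µM) or DMSO, then stimulated with collagen […] (so in the source). Aggregation rate relative to vehicle control; means of 4 experiments ± S.E.M.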

[3] = (§2) Antiplatelet activity against human platelets assessed as inhibition of thrombin-induced platelets aggregation pretreated 3 mins before compound addition by aggregometer analysis; type: functional, cell-based; conditions: Platelet; summary of the method: as §1
[4] = test system: Platelet; assay: as §2; type: functional, cell-based; summary of the method: as §1
[5] = test system: Platelet; assay: Antiplatelet activity against human platelets assessed as inhibition of thrombin-induced platelets aggregation at >4 uM pretreated 3 mins before compound addition by aggregometer analysis; type: functional, cell-based
[6] = test system: Platelet; assay: Antiplatelet activity against human platelets assessed as inhibition of Ca2+-ionophore ionomycin-induced platelets aggregation at 2 to 8 uM pretreated 3 mins before compound addition by aggregometer analysis; type: functional, cell-based
Summary of the method: (§3)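 Washed platelets (ACD/apyrase/prostacyclin, differential centrifugation, resuspended in Tris/Hepes basal buffer pH 7.4, 2-4 × 10⁸ cells/mL) preincubated 3 min with test agent or DMSO. Then 20 nM PMA or ionomycin added. Maximal aggregation rate after agonist taken as 100% without compound. Means of 4 experiments ± S.E.M.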

[7] = test system: Platelet; assay: Antiplatelet activity against human platelets assessed as inhibition of phorbol-ester-induced platelets aggregation at 2 to 8 uM pretreated 3 mins before compound addition by aggregometer analysis; type: functional, cell-based; summary of the method: as §3
[8] = test system: Platelet; assay: Increase in cytosolic calcium level in human platelets at 2 uM using fluorescent probe fura 2 by fluorescence assay; type: functional, cell-based
Summary of the method: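 Cytosolic Ca²⁺ monitored with fura 2 (excitation 340/385 nm, emission 505 nm) in stirred thermostated cuvette after 2 µM compound addition alone, versus DMSO vehicle. Representative of three experiments.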

[9] = test system: Platelet; assay: Increase in thrombin-indcued cytosolic calcium level in human platelets at 2 uM treated 1 min before thrombin challenge using fluorescent probe fura 2 by fluorescence assay; type: functional, cell-based
Summary of the method: (§4)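 Fura 2-loaded platelets in stirred thermostated cuvette; excitation 340/385 nm, emission 505 nm. Compound (2 µM) or DMSO added, thrombin 40 mU/mL given 1 min or 3 min later. Also run with 0.5 mM EGTA added 1 min before compound. Traces representative of three experiments.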

[10] = test system: Platelet; assay: Decrease in thrombin-indcued cytosolic calcium level in human platelets at 2 uM treated 3 mins before thrombin challenge using fluorescent probe fura 2 by fluorescence assay; type: functional, cell-based; summary of the method: as §4
[11] = species: Homo sapiens; assay: Inhibition of protein tyrosine kinase phosphorylation in human platelets at 2 uM by SDS/PAGE analysis
Summary of the method: (§5)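 Platelets at 300 × 10⁶ cells/mL in basal medium pretreated 3 min with 2 µM compound or DMSO, then left resting or stimulated with thrombin 40 mU/mL. Proteins run on 10% SDS/PAGE, blotted, probed with anti-phosphotyrosine PY20, detected by ECL. Actin immunoblot served as loading control. Four experiments.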

[12] = species: Homo sapiens; assay: Inhibition of protein tyrosine kinase phosphorylation in thrombin-stimulated human platelets at 2 uM treated 3 mins before thrombin challenge by SDS/PAGE analysis; summary of the method: as §5
[13] = Toxicity in human platelets assessed as LDH release at 4 uM after 1 hr; type: cell-based; conditions: platelet
Summary of the method: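 Platelets (2 × 10⁸ cells/mL) incubated 1 h at 37 °C with compound, then centrifuged 3 min at 3000 g. Supernatant LDH measured with 5 mM NADH and 50 mM pyruvate as OD decrease at 340 nm. Total LDH determined after 0.1% Triton X-100 lysis.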

[14] = Toxicity in human platelet assessed as cell viability at 4 uM after 4 to 6 hrs by alamar blue method; type: cell-based
Summary of the method: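 Platelet suspensions with 1 mM NaHCO3 and 0.2% BSA kept at 37 °C under 5% CO₂ with compound for 4-6 h. Viability read fluorimetrically by Alamar Blue reduction.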

| SMILES | inhibition [1] | inhibition [2] | also measured |
| --- | --- | --- | --- |
| O=c1c(-c2ccccc2)c[nH]c2c1ccc1[nH]ccc12 | Active | Active |  |
| CCn1ccc2c3c(=O)[nH]c(-c4ccc(OC)cc4)nc3ccc21 | Active | Active |  |
| CCn1ccc2c3c(=O)c(-c4ccccc4)c[nH]c3ccc21 | Active | Active |  |
| O=c1c(-c2ccccc2)c[nH]c2ccc3[nH]ccc3c12 | Active | Active |  |
| O=c1[nH]c(-c2ccccc2)nc2ccc3[nH]ccc3c12 | Active | Active | pIC50 [3]: 5.75; inhibition [4]: Dose-dependent effect; inhibition [5]: Active; inhibition [6]: Active; inhibition [7]: Active; Activity [8]: Active; Activity [9]: Active; Activity [10]: Active; inhibition [11]: inactive; inhibition [12]: Active; Activity [13]: Non-toxic; Activity [14]: Toxic |
| CCn1ccc2c3c(=O)[nH]c(-c4ccccc4)nc3ccc21 | Active | Active |  |
| CCn1ccc2c3[nH]cc(-c4ccccc4)c(=O)c3ccc21 | Active | Active |  |
| O=c1[nH]c(-c2ccccc2)nc2ccc3c(ccn3CC3CC3)c12 | Active | Active |  |
